The record followed here is ChEMBL document CHEMBL1140818, “Triazole derivatives as non-nucleoside inhibitors of HIV-1 reverse transcriptase--structure-activity relationships and crystallographic analysis” (Bioorg Med Chem Lett, 2008).

Data set [1] has as its system Human immunodeficiency virus 1. As to the kind of experiment: Antiviral activity against HIV1 in MT4 cells. The data set is classed as functional, organism-based. To be noted: Human immunodeficiency virus 1, MT4. In outline:
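HIV-1 infectivity assay in MT-4 cells over 5 days, with virus-induced cell death as the read-out. EC50 is the mean of at least two independent experiments.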

Data set [2] can be described thus: Selectivity index, ratio of EC50 for MT4 cells to EC50 for HIV1. The data set is classed as cell-based. To be noted: human; for Selectivity index: mt4; for selectivity ratio: MT4 cells, read-out: Selectivity index. In outline:
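Ratio of the cytotoxicity EC50 to the antiviral EC50, both from the 5-day MT-4 assay with virus-induced cell death as the antiviral read-out. Values are means of at least two independent experiments.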

Data set [3] is described as follows: Partition coefficient, log D of the compound. The data set is classed as physicochemical. The following applies: octanol/water.

Structures are written as SMILES.

The term EC50 denotes the concentration giving half of the maximal effect. In turn, `CCCCCCSc1nnc(-c2ccsc2)n1Cc1ccccc1` gave an EC50 in data set [1] above 100 µM. Further, the Selectivity index entry in data set [2] is reported as “Not Active”.
`Clc1ccc(CSc2nnc(-c3ccsc3)n2Cc2ccccc2)cc1`: in data set [1], it took 51.1 µM to reach a half-maximal effect (EC50). Besides, the selectivity ratio in data set [2] was at most 1.
Molecule `Clc1cccc(Cl)c1CSc1nnc(-c2ccsc2)n1Cc1ccccc1` came in with an EC50 in data set [1] above 100 µM. Further, in data set [2], the Selectivity index entry is “Not Active”.
The molecule `N#Cc1ccc(CSc2nnc(-c3cccs3)n2Cc2ccccc2)cc1` came in with an EC50 in data set [1] of 23.5 µM. Moreover, in data set [2], the selectivity ratio was below 1.
For `O=C1Nc2ccc(Cl)cc2C(C#CC2CC2)(C(F)(F)F)O1` (single isomer, unassigned) [EFAVIRENZ], in data set [2], the selectivity ratio is above 6000.
Regarding `Cn1c(SCc2ccccc2)nnc1-c1cccs1`, in data set [1], the EC50 was above 100 µM. In data set [2], the Selectivity index entry is given as “Not Active”.
For the molecule `c1ccc(Cn2c(SCc3ccccn3)nnc2-c2ccsc2)cc1`, the Selectivity index result in data set [2] was “Not Active”.
In turn, `CSc1nnc(-c2cccs2)n1Cc1ccccc1` registered an EC50 in data set [1] above 100 µM. For the same molecule, the Selectivity index entry in data set [2] is given as “Not Active”.
Consider `c1ccc(CSc2nnc(-c3cccs3)n2-c2ccccc2)cc1`, for which, in data set [1], the concentration for a half-maximal effect (EC50) was above 100 µM. Moreover, in data set [2], the Selectivity index entry is “Not Active”.
`c1ccc(Cn2c(SCc3cccnc3)nnc2-c2cccs2)cc1`: the EC50 in data set [1] is 8.3 µM. In addition, the selectivity ratio in data set [2] is 6.
For `Cc1nnc(SCc2ccccc2)n1Cc1ccccc1`, in that order: 23.5 µM and 2.
Regarding `c1ccc(Cn2c(SCc3ccc4ccccc4c3)nnc2-c2ccsc2)cc1`, in data set [1], the EC50 was 0.58 µM. For the same molecule, the selectivity ratio in data set [2] is 11.1.
Molecule `Clc1ccc(Cl)c(CSc2nnc(-c3cccs3)n2Cc2ccccc2)c1` registered an EC50 in data set [1] of 1 µM. Besides, the selectivity ratio in data set [2] was found to be 7.9.
With `c1ccc(CCSc2nnc(-c3cccs3)n2Cc2ccccc2)cc1`, in data set [1], it took 28.5 µM to reach a half-maximal effect (EC50). Besides, in data set [2], the selectivity ratio was at most 1.
Molecule `N#Cc1ccc(CSc2nnc(-c3ccsc3)n2Cc2ccccc2)cc1` displayed an EC50 in data set [1] above 100 µM. Besides, in data set [2], the Selectivity index entry is “Not Active”.
Regarding `Clc1ccccc1-c1nnc(SCc2ccccc2)n1Cc1ccccc1`, the EC50 in data set [1] is 2.85 µM. The selectivity ratio in data set [2] came out at 2.9.
The molecule `c1ccc(CSc2nnc(-c3ccco3)n2Cc2ccccc2)cc1` came in with an EC50 in data set [1] of 4.6 µM. Also, the selectivity ratio in data set [2] was 5.2.
`Clc1ccccc1CSc1nnc(-c2ccsc2)n1Cc1ccccc1`: the midpoint of the response in data set [1], the EC50, lay at 0.131 µM. The selectivity ratio in data set [2] came to 62.
Broadly, the logD is lipophilicity at a set pH, counting ionised and neutral species. Read a high logD as higher lipophilicity. In turn, `c1ccc(CSc2nnc(-c3cccs3)n2Cc2ccccc2)cc1` displayed an EC50 in data set [1] of 3.7 µM. In addition, the selectivity ratio in data set [2] was found to be 8. The same molecule showed a logD in data set [3] of 3.5.
As for `Clc1ccc(Cn2c(SCc3ccccc3)nnc2-c2cccs2)cc1`, the EC50 in data set [1] is above 100 µM.
As for `c1ccc(Cn2c(SCc3cccnc3)nnc2-c2ccsc2)cc1`, a half-maximal effect in data set [1] (EC50) was put at 23 µM. Besides, the selectivity ratio in data set [2] was 2.
Turning to `Clc1ccccc1CSc1nnc(-c2cccs2)n1Cc1ccccc1`, the EC50 in data set [1] was determined as 0.44 µM. Also, in data set [2], the selectivity ratio is 35.2.
The molecule `c1ccc(Cn2c(SCc3ccncc3)nnc2-c2ccsc2)cc1` registered an EC50 in data set [1] of 41.5 µM. Further, in data set [2], the selectivity ratio came to 1.
For `COc1ccc(CSc2nnc(-c3ccsc3)n2Cc2ccccc2)cc1`, the EC50 in data set [1] worked out at 5.8 µM. The selectivity ratio in data set [2] came out at 1.
In the case of `Clc1ccc(Cn2c(SCc3ccccc3)nnc2-c2cccs2)cc1Cl`, the EC50 in data set [1] is above 100 µM. For the same molecule, the Selectivity index entry in data set [2] is “Not Active”.
The molecule `c1ccc(CCn2c(SCc3ccccc3)nnc2-c2cccs2)cc1` came in with an EC50 in data set [1] above 100 µM. The Selectivity index result in data set [2] is “Not Active”.
On to `Clc1ccc(CSc2nnc(-c3ccsc3)n2Cc2ccccc2)c(Cl)c1`, for which the EC50 in data set [1] is 3.3 µM. Further, the selectivity ratio in data set [2] was found to be 2.9.
For `c1ccc(Cn2c(SCc3ccncc3)nnc2-c2cccs2)cc1`, in that order: 4.8 µM and 15.
`Clc1ccc(CSc2nnc(-c3cccs3)n2Cc2ccccc2)cc1Cl` came in with an EC50 in data set [1] of 2.4 µM. Further, the selectivity ratio in data set [2] came out at 3.1.
In data set [1], `Clc1ccc(CSc2nnc(-c3cccs3)n2Cc2ccccc2)c(Cl)c1` displayed an EC50 of 1.1 µM. Further, the selectivity ratio in data set [2] is 7.7.
In data set [1], `CCCCCCSc1nnc(-c2cccs2)n1Cc1ccccc1` came in with an EC50 above 100 µM. Also, the Selectivity index entry in data set [2] is “Not Active”.
For `CSc1nnc(-c2ccsc2)n1Cc1ccccc1` the same measures were above 100 µM and “Not Active”.
The molecule `c1ccc(Cn2c(SCc3ccc4ccccc4c3)nnc2-c2cccs2)cc1` came in with an EC50 in data set [1] of 1.7 µM. For the same molecule, in data set [2], the selectivity ratio is 5.9.
With `Clc1ccc(CSc2nnc(-c3ccsc3)n2Cc2ccccc2)cc1Cl`, in data set [1], a half-maximal effect (EC50) was put at 4.7 µM. Further, in data set [2], the selectivity ratio amounted to 1.2.
Take `c1ccc(CSc2nnc(Cc3cccs3)n2Cc2ccccc2)cc1`: in data set [1], the EC50 was above 100 µM. Besides, the Selectivity index entry in data set [2] was “Not Active”.
The molecule `COc1ccc(CSc2nnc(-c3cccs3)n2Cc2ccccc2)cc1` displayed an EC50 in data set [1] of 3 µM. In data set [2], the selectivity ratio worked out at 3.8.
In the case of `Clc1cccc(CSc2nnc(-c3ccsc3)n2Cc2ccccc2)c1`, in data set [1], it took 1.6 µM to reach a half-maximal effect (EC50). In data set [2], the selectivity ratio is 6.3.
Consider `Clc1cccc(Cl)c1CSc1nnc(-c2cccs2)n1Cc1ccccc1`, for which it took 3.45 µM to reach a half-maximal effect in data set [1] (EC50). For the same molecule, the selectivity ratio in data set [2] was found to be 1.7.
The molecule `Clc1cccc(CSc2nnc(-c3ccsc3)n2Cc2ccccc2)c1Cl` came in with an EC50 in data set [1] of 1.3 µM. In data set [2], the selectivity ratio came out at 5.
Consider `c1ccc(CCSc2nnc(-c3ccsc3)n2Cc2ccccc2)cc1`, for which the EC50 in data set [1] was above 100 µM. Also, the Selectivity index result in data set [2] is given as “Not Active”.
The molecule `Clc1cccc(CSc2nnc(-c3cccs3)n2Cc2ccccc2)c1` had an EC50 in data set [1] of 1.7 µM. Further, the selectivity ratio in data set [2] came out at 5.3.
The molecule `Clc1cccc(CSc2nnc(-c3cccs3)n2Cc2ccccc2)c1Cl` returned an EC50 in data set [1] of 0.73 µM. The selectivity ratio in data set [2] was found to be 9.1.
In turn, `Clc1ccc(CSc2nnc(-c3cccs3)n2Cc2ccccc2)cc1` had an EC50 in data set [1] of 2 µM. Besides, the selectivity ratio in data set [2] came out at 5.7.
Consider `COc1ccc(Cn2c(SCc3ccccc3)nnc2-c2cccs2)cc1`, for which the EC50 in data set [1] was above 100 µM. In addition, the Selectivity index result in data set [2] is reported as “Not Active”.
`c1ccc(CSc2nnc(-c3cc4ccccc4s3)n2Cc2ccccc2)cc1` displayed an EC50 in data set [1] above 100 µM. The Selectivity index entry in data set [2] was “Not Active”.
Take `c1ccc(Cn2c(SCc3ccccn3)nnc2-c2cccs2)cc1`: the midpoint of the response in data set [1], the EC50, lay at 8.3 µM. Besides, the selectivity ratio in data set [2] amounted to 5.
For the molecule `Clc1ccc(Cl)c(CSc2nnc(-c3ccsc3)n2Cc2ccccc2)c1`, it took 8.95 µM to reach a half-maximal effect in data set [1] (EC50). In addition, in data set [2], the selectivity ratio turned out to be 1.6.
In data set [1], `c1ccc(CSc2nnc(-c3ccccc3)n2Cc2ccccc2)cc1` displayed an EC50 of 10.5 µM. In addition, in data set [2], the selectivity ratio is 1.1.
For `c1ccc(CSc2nnc(-c3ccsc3)n2Cc2ccccc2)cc1`, in that order: 9.2 µM and 2.
